# From ChEMBL document CHEMBL1125351, “Isobenzofurans as conformationally constrained miconazole analogues with improved antifungal potency” (1992)
# Where “and” joins values, the source holds several entries; their conditions need not be identical. Identical values can stand only once.
# Columns and labels:
# [1] = tested on: Candida albicans; test: Minimum inhibitory concentration against Candida albicans at a pH of 5.7 using SDB medium; format: functional
# Procedure, shortened: (§1)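 Broth dilution in Sabouraud dextrose broth, pH 5.7. Compounds dissolved in DMSO or ethanol, serially diluted in medium, inoculated and incubated at 27 °C. Wells read visually at 48 h. MIC is the lowest concentration giving complete growth inhibition.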
# [2] = tested on: Candida albicans; test: Minimum inhibitory concentration against Candida albicans using eagles minimum essential medium (EMEM); format: functional
# Procedure, shortened: (§2)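 Candida MICs in Eagle's minimum essential medium, pH 7.0. Compounds in DMSO or ethanol were serially diluted in medium, inoculated and incubated at 37 °C under CO₂. […] The summary value is the geometric mean of the MICs across strains.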
# [3] = tested on: Candida albicans; test: Minimum inhibitory concentration against Candida stellatoidea at a pH of 5.7 using SDB medium; format: functional; procedure, shortened: as §1
# [4] = tested on: Candida; test: Compound is evaluated for geometric mean of MIC values of Candida species; format: functional; set-up: unit not given beside the values
# [5] = tested on: Candida tropicalis; test: Minimum inhibitory concentration against Candida tropicalis at a pH of 5.7 using SDB medium; format: functional; procedure, shortened: as §1
# [6] = tested on: Candida tropicalis; test: Minimum inhibitory concentration against Candida tropicalis using eagles minimum essential medium (EMEM); format: functional; procedure, shortened: as §2
# [7] = tested on: Arthrodermataceae; test: (§3) Compound is evaluated for geometric mean of MIC values of dermatophytes; format: functional; set-up: unit not given beside the values
# Procedure, shortened: (§4)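 Dermatophyte isolates tested by serial broth dilution in SDB, pH 5.7. Compound stocks in DMSO or ethanol, incubated at 27 °C, and growth read visually at 72 h. MIC is the lowest concentration with no visible growth. The summary value is the geometric mean of the MICs across the organisms.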
# [8] = tested on: Epidermophyton floccosum; test: Minimum inhibitory concentration against Epidermophyton floccosum at a pH of 5.7 using SDB medium; format: functional; procedure, shortened: as §4
# [9] = tested on: Microsporum canis; test: Minimum inhibitory concentration against Microsporum canis at a pH of 5.7 using SDB medium; format: functional; procedure, shortened: as §4
# [10] = tested on: Trichophyton benhamiae; test: Minimum inhibitory concentration against Trichophyton mentagrophytes at a pH of 5.7 using SDB medium; format: functional, Arthroderma benhamiae; procedure, shortened: as §4
# [11] = tested on: Trichophyton rubrum; test: Minimum inhibitory concentration against Trichophyton rubrum at a pH of 5.7 using SDB medium; format: functional; procedure, shortened: as §4
# [12] = Geometric mean for the above three species of Candida, tested in EMEM medium; format: functional; procedure, shortened: as §2
# [13] = tested on: Candida albicans; test: Minimum inhibitory concentration against Candida stellatoidea using eagles minimum essential medium (EMEM); format: functional; procedure, shortened: as §2
# [14] = tested on: Candida parapsilosis; test: Minimum inhibitory concentration against Candida parapsilosis at a pH of 5.7 using SDB medium; format: functional; settings: Lodderomyces parapsilosis; procedure, shortened: as §1
# [15] = tested on: Nannizzia gypsea; test: Minimum inhibitory concentration against Microsporum gypseum at a pH of 5.7 using SDB medium; format: functional; procedure, shortened: as §4
# [16] = tested on: Cavia porcellus; test: In vivo inhibition of topical Trichophyton infection in Guinea Pig after drug administration; format: functional
# Procedure, shortened: (§5)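 Guinea pigs (5 per compound) infected with T. mentagrophytes D24 by swabbing a homogenate onto shaven, abraded skin. From day 4 post-infection, 0.25% (w/v) compound in EtOH–PEG 400–glycerol (10:45:45) was rubbed in topically twice daily for 10 days. Hair samples were cultured on SDA at 27 °C for up to 16 days. Read-outs were the % negative cultures and the day each animal became culture-negative.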
# [17] = tested on: Cavia porcellus; test: In vivo inhibition of topical Trichophyton infection in Guinea Pig during drug administration; format: functional; procedure, shortened: as §5
# [18] = tested on: Cricetinae gen. sp.; test: Inhibition of Vaginal Candida (C-43 strain) infection in Hamsters, estimated as Percent Area under curve at 0.25 % concentration after 8 days of administration; format: functional, Cricetulus griseus
# [19] = tested on: Cricetinae gen. sp.; test: Inhibition of Vaginal Candida (C-60 strain) infection in Hamsters, estimated as Percent Area under curve at 0.25 % concentration after 4 days of administration; format: functional, Cricetulus griseus
# [20] = tested on: Cricetinae gen. sp.; test: Inhibition of Vaginal Candida (C-60 strain) infection in Hamsters, estimated as Percent Area under curve at 0.25 % concentration after 8 days of administration; format: functional, Cricetulus griseus
# [21] = tested on: Cricetinae gen. sp.; test: Inhibition of Vaginal Candida (C-60 strain) infection in Hamsters, estimated as Percent Area under curve at 0.01 % concentration after 4 days of administration; format: functional, Cricetulus griseus
# Procedure, shortened: (§6)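 Hamster vaginal C. albicans infection (strains C43 or C60; 10 animals per compound). From day 5 post-infection, a cotton pellet holding 0.15 mL of 0.05% or 0.01% (w/w) compound in EtOH–PEG 400–glycerol (10:45:45) was inserted once daily for 4 or 8 days. Vaginal swabs were filtered and the filters cultured on SDA at 37 °C for 48 h. Read-out was the area under the % negative cultures versus time curve.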
# [22] = tested on: Cricetinae gen. sp.; test: Inhibition of Vaginal Candida (C-60 strain) infection in Hamsters, estimated as Percent Area under curve at 0.05 % concentration after 4 days of administration; format: functional, Cricetulus griseus; procedure, shortened: as §6
# [23] = organism: Cavia porcellus; test: Lession score which is determined as number of animals minus days to become negative; format: functional; procedure, shortened: as §5
# [24] = tested on: Cricetinae gen. sp.; test: Inhibition of Vaginal Candida (C-43 strain) infection in Hamsters, estimated as Percent Area under curve at 0.05 % concentration after 8 days of administration; format: functional, Cricetulus griseus; procedure, shortened: as §6
# [25] = tested on: Cricetinae gen. sp.; test: Inhibition of Vaginal Candida (C-60 strain) infection in Hamsters, estimated as Percent Area under curve at 0.05 % concentration after 8 days of administration; format: functional, Cricetulus griseus; procedure, shortened: as §6
# [26] = tested on: Arthrodermataceae; test: as §3; format: functional; procedure, shortened: as §4
SMILES,MIC [1] [µg/mL],MIC [2] [µg/mL],MIC [3] [µg/mL],MIC [5] [µg/mL],MIC [6] [µg/mL],MIC [8] [µg/mL],MIC [9] [µg/mL],MIC [10] [µg/mL],MIC [11] [µg/mL],MIC [13] [µg/mL],MIC [14] [µg/mL],MIC [15] [µg/mL],Geometric mean [4],Geometric mean [7],Geometric mean [12],Inhibition [21] [%],other results
Clc1ccc(COC(Cn2ccnc2)c2ccc(Cl)cc2Cl)c(Cl)c1 (stereo not drawn) [MICONAZOLE],8,0.25,8,4,0.125,< 0.031,< 0.031,< 0.031,< 0.031,0.125,< 0.031,1,<1.8,<0.03,0.18,33,Culture negative [16]: 60%; Culture negative [17]: 20%; Inhibition [18]: 69%; Inhibition [19]: 63%; Inhibition [20]: 63%
Fc1ccc(C2(Cn3ccnc3)OCc3ccccc32)c(F)c1 (stereo not drawn),> 64,< 0.031,> 64,64,< 0.031,,2,0.5,16,< 0.031,0.25,,48,2.5,< 0.02,69,Inhibition [22]: 88%
Clc1ccc(C2(Cn3ccnc3)OCc3ccccc32)c(Cl)c1 (stereo not drawn),32,< 0.031,32,32,< 0.031,0.063,< 0.031,< 0.031,< 0.031,< 0.031,< 0.031,0.5,7.2,<0.04,< 0.02,78,Inhibition [22]: 94%
Clc1ccc(C2(Cn3ccnc3)OCc3ccc(Cl)cc32)c(Cl)c1 (stereo not drawn),64,< 0.031,64,8,1,,0.5,0.5,8,< 0.031,< 0.031,,<15,1.3,< 0.031,26,Inhibition [22]: 64%
OC1OC(Cn2cncn2)(c2ccc(Cl)cc2)c2ccccc21 (stereo not drawn),> 64,,> 64,> 64,,8,> 64,> 64,64,,32,> 64,,>54,,,
c1ccc(C2(Cn3ccnc3)SCc3ccccc32)cc1 (stereo not drawn),64,0.25,64,64,0.125,0.063,4,2,2,0.25,16,16,53,,0.19,,Geometric mean [26]: 1.7
c1ccc(-c2ccc(C3(Cn4ccnc4)OCc4ccccc43)cc2)cc1 (stereo not drawn),32,0.25,16,32,0.063,< 0.031,1,< 0.031,< 0.031,0.125,< 0.031,8,7.2,,0.16,,
Clc1ccccc1C(c1ccccc1)(c1ccccc1)n1ccnc1 [CLOTRIMAZOLE],,,,,,,,,,,,,,,,,Lesion score [23]: 5; Culture negative [16]: 87%; Culture negative [17]: 75%; Inhibition [25]: 34%
Clc1ccc(C2(Cn3ccnc3)OCc3c(Cl)cc(Cl)cc32)c(Cl)c1 (stereo not drawn),8,2,4,8,2,,8,8,8,2,4,16,4.9,9.5,2,,Inhibition [24]: <30%

# The next lines start with results.
MIC [1] [µg/mL],MIC [2] [µg/mL],MIC [3] [µg/mL],MIC [5] [µg/mL],MIC [6] [µg/mL],MIC [8] [µg/mL],MIC [9] [µg/mL],MIC [10] [µg/mL],MIC [11] [µg/mL],MIC [13] [µg/mL],MIC [14] [µg/mL],MIC [15] [µg/mL],SMILES,Geometric mean [4],Geometric mean [7],Geometric mean [12],Inhibition [21] [%],other results
64,< 0.031,32,64,< 0.031,< 0.031,1,1,1,< 0.031,1,4,Clc1ccc(C2(Cn3cncn3)OCc3ccccc32)cc1 (stereo not drawn),16,<0.57,< 0.02,,
64,0.25,64,64,0.125,< 0.031,16,16,16,0.25,8,64,c1ccc(C2(Cn3ccnc3)OCc3ccccc32)cc1 (stereo not drawn),48,<5.2,0.2,,
> 64,0.25,> 64,> 64,0.25,0.25,4,8,8,0.25,4,32,Clc1ccc(CC2(Cn3ccnc3)OCc3ccccc32)cc1 (stereo not drawn),>78,4.6,0.25,,
64,< 0.031,64,64,< 0.031,< 0.031,1,0.125,0.25,< 0.031,2,1,Clc1ccc(C2(Cn3ccnc3)OCCc3ccccc32)cc1 (stereo not drawn),51,<0.22,< 0.02,,
16,< 0.031,32,16,0.125,< 0.031,2,2,2,< 0.031,0.25,4,Clc1ccc(C2(Cn3ccnc3)OCc3ccccc32)cc1 (stereo not drawn),7.2,<0.86,< 0.03,30,Lesion score [23]: 3 and >2; Culture negative [16]: 87%; Culture negative [17]: 90%; Inhibition [24]: 89%; Inhibition [22]: 88%; Inhibition [25]: 88%
